17 compounds from ChEMBL document CHEMBL3400094, “Synthesis and SAR study of potent and selective PI3Kδ inhibitors” (Bioorg Med Chem Lett, 2015) can be followed below.

Series [1] has as its target Phosphatidylinositol 4,5-bisphosphate 3-kinase catalytic subunit alpha isoform (Homo sapiens, UniProt P42336). Nature of the series: Inhibition of PI3Kalpha (unknown origin) by biochemical Alphascreen assay.
For series [2], the target named is Phosphatidylinositol 4,5-bisphosphate 3-kinase catalytic subunit beta isoform (Homo sapiens, UniProt P42338). As to the kind of experiment: Inhibition of PI3Kbeta (unknown origin) by biochemical Alphascreen assay. (In Alpha technology, singlet oxygen from a donor bead excites a nearby acceptor bead.)
Chain of Phosphatidylinositol 4,5-bisphosphate 3-kinase catalytic subunit beta isoform (P42338 whole entry, canonical isoform): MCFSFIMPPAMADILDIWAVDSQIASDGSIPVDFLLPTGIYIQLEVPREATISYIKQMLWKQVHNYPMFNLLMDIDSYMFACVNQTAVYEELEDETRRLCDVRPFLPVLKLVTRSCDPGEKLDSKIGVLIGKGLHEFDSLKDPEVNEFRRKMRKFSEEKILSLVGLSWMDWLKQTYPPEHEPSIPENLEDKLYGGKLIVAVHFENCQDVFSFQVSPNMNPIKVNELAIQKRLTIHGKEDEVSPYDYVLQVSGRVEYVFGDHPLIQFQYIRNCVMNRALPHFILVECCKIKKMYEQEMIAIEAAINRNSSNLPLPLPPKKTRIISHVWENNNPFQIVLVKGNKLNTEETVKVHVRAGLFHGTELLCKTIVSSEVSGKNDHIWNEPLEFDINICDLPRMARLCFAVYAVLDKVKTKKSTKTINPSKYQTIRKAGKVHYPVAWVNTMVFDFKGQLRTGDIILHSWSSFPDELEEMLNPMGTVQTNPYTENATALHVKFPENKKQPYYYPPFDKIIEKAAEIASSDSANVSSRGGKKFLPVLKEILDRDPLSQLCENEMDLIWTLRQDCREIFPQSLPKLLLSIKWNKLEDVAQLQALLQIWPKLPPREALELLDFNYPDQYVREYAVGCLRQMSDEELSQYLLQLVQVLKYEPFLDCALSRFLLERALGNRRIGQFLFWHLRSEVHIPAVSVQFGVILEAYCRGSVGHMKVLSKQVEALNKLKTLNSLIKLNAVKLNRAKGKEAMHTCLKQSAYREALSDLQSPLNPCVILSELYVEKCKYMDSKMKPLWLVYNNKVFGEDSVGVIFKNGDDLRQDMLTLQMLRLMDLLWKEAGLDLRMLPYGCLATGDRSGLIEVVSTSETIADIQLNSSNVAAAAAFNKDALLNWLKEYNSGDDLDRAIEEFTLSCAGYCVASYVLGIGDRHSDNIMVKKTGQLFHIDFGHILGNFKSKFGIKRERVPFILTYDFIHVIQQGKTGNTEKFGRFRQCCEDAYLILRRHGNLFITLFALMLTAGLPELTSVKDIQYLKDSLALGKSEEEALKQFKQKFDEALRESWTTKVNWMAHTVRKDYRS
The target in series [3] is Phosphatidylinositol 4,5-bisphosphate 3-kinase catalytic subunit gamma isoform (Homo sapiens, UniProt P48736). As to the kind of experiment: Inhibition of PI3Kgamma (unknown origin) by biochemical Alphascreen assay.
Chain of Phosphatidylinositol 4,5-bisphosphate 3-kinase catalytic subunit gamma isoform (P48736 whole entry, canonical isoform): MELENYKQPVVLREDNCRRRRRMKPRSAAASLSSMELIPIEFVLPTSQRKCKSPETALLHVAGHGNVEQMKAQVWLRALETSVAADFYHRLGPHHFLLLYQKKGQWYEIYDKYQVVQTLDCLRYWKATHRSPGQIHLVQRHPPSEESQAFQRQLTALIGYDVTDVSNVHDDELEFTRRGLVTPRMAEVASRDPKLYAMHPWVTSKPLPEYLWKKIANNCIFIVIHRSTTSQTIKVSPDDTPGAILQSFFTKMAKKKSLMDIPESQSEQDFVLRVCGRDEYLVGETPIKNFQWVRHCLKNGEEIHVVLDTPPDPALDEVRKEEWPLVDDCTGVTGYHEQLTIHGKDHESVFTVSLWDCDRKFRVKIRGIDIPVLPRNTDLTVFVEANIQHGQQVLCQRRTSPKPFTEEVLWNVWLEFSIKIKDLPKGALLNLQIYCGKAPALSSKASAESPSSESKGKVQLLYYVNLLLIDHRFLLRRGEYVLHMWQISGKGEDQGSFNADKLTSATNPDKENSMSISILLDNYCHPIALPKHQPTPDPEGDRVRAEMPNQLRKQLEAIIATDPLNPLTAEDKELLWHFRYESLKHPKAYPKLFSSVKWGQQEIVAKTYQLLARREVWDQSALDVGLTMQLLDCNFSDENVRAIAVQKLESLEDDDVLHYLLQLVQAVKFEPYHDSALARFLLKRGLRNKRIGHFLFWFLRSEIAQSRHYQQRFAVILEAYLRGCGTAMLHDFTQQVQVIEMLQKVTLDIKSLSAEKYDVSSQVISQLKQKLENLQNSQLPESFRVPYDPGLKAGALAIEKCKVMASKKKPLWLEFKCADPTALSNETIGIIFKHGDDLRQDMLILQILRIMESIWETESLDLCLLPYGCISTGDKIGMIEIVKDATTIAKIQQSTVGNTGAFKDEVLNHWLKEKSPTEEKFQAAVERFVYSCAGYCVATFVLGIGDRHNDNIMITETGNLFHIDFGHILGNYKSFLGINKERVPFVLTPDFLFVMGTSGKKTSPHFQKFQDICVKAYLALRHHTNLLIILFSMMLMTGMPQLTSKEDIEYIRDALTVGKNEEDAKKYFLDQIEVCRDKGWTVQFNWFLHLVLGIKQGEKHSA
Series [4] concerns the target T1, Phosphatidylinositol 4,5-bisphosphate 3-kinase catalytic subunit delta isoform (Homo sapiens, UniProt O00329).
T1 sequence (O00329 whole entry): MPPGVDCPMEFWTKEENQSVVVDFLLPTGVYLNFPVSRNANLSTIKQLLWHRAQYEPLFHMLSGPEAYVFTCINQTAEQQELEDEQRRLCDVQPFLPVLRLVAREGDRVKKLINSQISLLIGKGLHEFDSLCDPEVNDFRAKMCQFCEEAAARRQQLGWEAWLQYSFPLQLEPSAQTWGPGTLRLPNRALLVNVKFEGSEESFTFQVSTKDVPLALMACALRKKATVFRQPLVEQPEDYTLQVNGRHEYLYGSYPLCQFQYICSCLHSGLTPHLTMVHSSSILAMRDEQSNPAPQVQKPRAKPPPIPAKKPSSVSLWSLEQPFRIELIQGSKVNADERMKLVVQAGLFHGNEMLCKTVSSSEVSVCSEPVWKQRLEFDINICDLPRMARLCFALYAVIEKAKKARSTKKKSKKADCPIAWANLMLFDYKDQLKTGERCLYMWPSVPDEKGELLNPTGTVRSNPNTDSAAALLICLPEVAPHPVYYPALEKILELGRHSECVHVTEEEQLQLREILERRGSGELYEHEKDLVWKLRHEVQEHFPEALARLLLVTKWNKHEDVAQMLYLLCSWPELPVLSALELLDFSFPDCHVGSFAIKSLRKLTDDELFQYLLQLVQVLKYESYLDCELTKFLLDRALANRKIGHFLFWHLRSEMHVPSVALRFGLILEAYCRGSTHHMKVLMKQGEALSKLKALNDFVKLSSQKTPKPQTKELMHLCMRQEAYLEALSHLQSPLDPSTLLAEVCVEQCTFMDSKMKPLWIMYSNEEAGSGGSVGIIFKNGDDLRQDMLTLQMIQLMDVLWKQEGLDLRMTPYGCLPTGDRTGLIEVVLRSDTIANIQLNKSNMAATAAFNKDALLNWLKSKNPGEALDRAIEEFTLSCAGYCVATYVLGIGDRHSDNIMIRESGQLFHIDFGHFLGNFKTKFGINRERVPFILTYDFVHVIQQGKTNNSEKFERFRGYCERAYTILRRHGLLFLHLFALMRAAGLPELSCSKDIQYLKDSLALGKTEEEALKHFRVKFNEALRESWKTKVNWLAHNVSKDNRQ
As to the kind of experiment: Inhibition of PI3Kdelta (unknown origin) assessed as inhibition of AKT phosphorylation by cell-based HTRF assay.

Series [5] deals with T1, Phosphatidylinositol 4,5-bisphosphate 3-kinase catalytic subunit delta isoform. As to the kind of experiment: Inhibition of PI3Kdelta (unknown origin) by biochemical Alphascreen assay.
The nature of series [6]: Clearance in Sprague-Dawley rat at 0.5 mg/kg, iv and 2 to 10 mg/kg, po. Format: ADME, organism-based. The settings on record: in vivo. In outline:
(§1)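 Male Sprague-Dawley rats, n=3. Compounds formulated for iv dosing at 0.5 mg/kg or oral dosing at 2-10 mg/kg.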

The nature of series [7]: Oral bioavailability in Sprague-Dawley rat at 2 to 10 mg/kg. Particulars: in vivo. Type of series: ADME, organism-based. In outline: as §1
Series [8] can be described thus: Metabolic stability assessed as glutathione adduct formation of SO2Me after 30 mins. The settings on record: 0.5 h. Format: ADME.

Chain of Phosphatidylinositol 4,5-bisphosphate 3-kinase catalytic subunit alpha isoform (P42336 whole entry, canonical isoform): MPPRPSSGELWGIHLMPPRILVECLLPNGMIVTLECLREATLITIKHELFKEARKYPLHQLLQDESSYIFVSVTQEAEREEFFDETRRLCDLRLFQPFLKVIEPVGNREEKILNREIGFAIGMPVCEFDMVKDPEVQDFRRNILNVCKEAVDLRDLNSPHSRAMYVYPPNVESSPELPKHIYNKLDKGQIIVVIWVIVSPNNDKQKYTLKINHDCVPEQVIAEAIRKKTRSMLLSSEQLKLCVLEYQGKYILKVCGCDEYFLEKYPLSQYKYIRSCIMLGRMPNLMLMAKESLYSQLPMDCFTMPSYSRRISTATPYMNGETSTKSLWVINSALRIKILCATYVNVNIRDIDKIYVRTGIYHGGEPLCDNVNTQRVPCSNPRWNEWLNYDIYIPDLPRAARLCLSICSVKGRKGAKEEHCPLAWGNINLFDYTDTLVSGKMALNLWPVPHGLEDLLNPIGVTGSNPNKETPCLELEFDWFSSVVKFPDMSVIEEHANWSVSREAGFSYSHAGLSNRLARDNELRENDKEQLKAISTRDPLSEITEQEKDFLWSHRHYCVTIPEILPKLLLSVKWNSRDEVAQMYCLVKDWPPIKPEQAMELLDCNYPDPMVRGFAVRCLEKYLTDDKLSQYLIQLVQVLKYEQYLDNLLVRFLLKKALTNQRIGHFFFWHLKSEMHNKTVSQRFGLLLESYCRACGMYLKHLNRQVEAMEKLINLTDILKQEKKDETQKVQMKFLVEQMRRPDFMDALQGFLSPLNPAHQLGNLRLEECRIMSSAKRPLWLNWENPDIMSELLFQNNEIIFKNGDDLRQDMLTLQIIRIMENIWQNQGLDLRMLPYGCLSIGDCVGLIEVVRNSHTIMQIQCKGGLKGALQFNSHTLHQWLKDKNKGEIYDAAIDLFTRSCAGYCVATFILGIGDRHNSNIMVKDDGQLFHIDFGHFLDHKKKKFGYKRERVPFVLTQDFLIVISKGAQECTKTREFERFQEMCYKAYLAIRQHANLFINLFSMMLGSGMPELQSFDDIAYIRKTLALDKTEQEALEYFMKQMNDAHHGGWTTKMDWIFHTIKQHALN

Regarding `C[C@H](Nc1ncnc(N)c1C#N)c1nc2ccc(F)cc2c(N2CC(O)C2)c1-c1ccccn1`, the IC50 (in general, the midpoint of a concentration-inhibition curve) in series [1] worked out at 1210 nM; in series [2], 280 nM; in series [3], 510 nM; in series [4], 1.4 nM; in series [5], 18 nM.

As to `C[C@H](Nc1ncnc(N)c1C#N)c1nc2ccc(F)cc2c(NCCN(C)C)c1-c1ccccc1`, the IC50 in series [1] was determined as 1600 nM; in series [2] it was 5000 nM; in series [3] it was 1600 nM; in series [5], 1.7 nM.

On to `COc1c(-c2ccccc2)c([C@H](C)Nc2ncnc(N)c2C#N)nc2ccc(F)cc12`, for which the IC50 in series [1] was 420 nM; in series [2], 8.2 nM; in series [3], 11 nM; in series [4], 0.8 nM; in series [5], 1.2 nM.

Consider `CC(Nc1ncnc(N)c1C#N)c1nc2ccc(F)cc2c(O)c1-c1ccccc1` (racemic), for which the IC50 in series [1] is more than 20000 nM; in series [2], more than 20000 nM; in series [3] it was 210 nM; in series [4], 2.8 nM; in series [5] it was 16 nM. In series [6], this compound gave a clearance of 11.7 mL/min/kg. Also, in series [7], the bioavailability (commonly dose-corrected exposure relative to a reference, in per cent) was found to be 15%.

For `C[C@H](Nc1ncnc(N)c1C#N)c1nc2ccc(F)cc2c(N2CCOCC2)c1-c1ccccn1`, the concentration for half-maximal inhibition (IC50) was 830 nM in series [1]; 80 nM in series [2]; 200 nM in series [3]; 1.2 nM in series [4]; 1.2 nM in series [5].

Consider `CC(Nc1ncnc(N)c1C#N)c1nc2ccc(F)cc2c(NCCO)c1-c1ccccc1` (racemic), for which the half-inhibitory concentration (IC50) is 1200 nM in series [1]; 460 nM in series [2]; 120 nM in series [3]; 3.1 nM in series [4]; 0.4 nM in series [5].

`C[C@H](Nc1ncnc(N)c1C#N)c1nc2ccc(F)cc2c(-c2ccccn2)c1-c1ccccn1`: the clearance in series [6] is 0.95 mL/min/kg. The compound also returned a bioavailability in series [7] of 51%.

Consider `COCc1c(-c2ccccn2)c([C@H](C)Nc2ncnc(N)c2C#N)nc2ccc(F)cc12`, for which the IC50 in series [2] came out at 4030 nM; in series [3], 4950 nM; in series [4] it was 3.1 nM; in series [5], 16 nM.

Take `C[C@H](Nc1ncnc(N)c1C#N)c1nc2ccc(F)cc2c(NCCS(C)(=O)=O)c1-c1ccccc1`: the IC50 in series [1] was determined as 900 nM; in series [2] it was 500 nM; in series [3], 19 nM; in series [4] it was 0.5 nM; in series [5], 0.2 nM.

Consider `C[C@H](Nc1ncnc(N)c1C#N)c1nc2ccc(F)cc2c([S+]([O-])CCO)c1-c1ccccc1` (some centres not stated), for which the IC50 in series [1] came to 620 nM; in series [2] it was 160 nM; in series [3] it was 380 nM; in series [5], 2.5 nM.

On to `CC(Nc1ncnc(N)c1C#N)c1nc2ccc(F)cc2c(N(C)C)c1-c1ccccn1` (racemic), for which the IC50 was 1150 nM in series [1]; 710 nM in series [2]; 290 nM in series [3]; 3.6 nM in series [4]; 1.4 nM in series [5].

In the case of `Cc1cccnc1-c1c(-c2ccccn2)c([C@H](C)Nc2ncnc(N)c2C#N)nc2ccc(F)cc12`, the IC50 in series [1] was more than 20000 nM; in series [2] it was more than 20000 nM; in series [3] it was more than 20000 nM; in series [5] it was 15 nM. The compound further showed a clearance in series [6] of 3.5 mL/min/kg.

Consider `COCCNc1c(-c2ccccc2)c([C@H](C)Nc2ncnc(N)c2C#N)nc2ccc(F)cc12`, for which the IC50 in series [1] is 1080 nM; in series [2] it was 420 nM; in series [3], 13 nM; in series [4] it was 2.4 nM; in series [5], 0.6 nM.

For the compound `CC(Nc1ncnc(N)c1C#N)c1nc2ccc(F)cc2cc1-c1ccccn1` (racemic), the IC50 in series [1] was more than 20000 nM; in series [2], more than 20000 nM; in series [3] it was 1100 nM; in series [5] it was 8.8 nM.

For `C[C@H](Nc1ncnc(N)c1C#N)c1nc2ccc(F)cc2c(S(C)(=O)=O)c1-c1ccccc1`, the IC50 is 920 nM in series [1]; 510 nM in series [2]; 220 nM in series [3]; 0.1 nM in series [4]; 0.7 nM in series [5]. Also, the clearance in series [6] is 167 mL/min/kg. Besides, the Stability result in series [8] is “Unstable”.

For `CC(Nc1ncnc(N)c1C#N)c1nc2ccc(F)cc2c(C#N)c1-c1ccccn1` (racemic), the IC50 in series [1] is 4400 nM; in series [2] it was 240 nM; in series [3] it was 1420 nM; in series [4] it was 12 nM; in series [5] it was 8.3 nM.

On to `CC(Nc1ncnc(N)c1C#N)c1nc2ccc(F)cc2c(Cl)c1-c1ccccn1` (racemic), for which the IC50 came out at 1370 nM in series [1]; 230 nM in series [2]; 250 nM in series [3]; 11 nM in series [4]; 4 nM in series [5].
